Bioassay records: PubChem BioAssay, several laboratories
This is a sample that favours compounds with a hit; in the whole collection about 1.9% have one here.
LANA-H2B inh – blocks KSHV LANA binding to histone H2A/H2B; Q9QR71; cell-free LANA-H2A/H2B peptide, fluorescence polarization; inhibition, % (test concentration not listed); 320,000 compounds, 0.6% hits; AID 2629; in the data active = inhibition mostly above about 10%, no sharp cut-off; inactive = mostly below about 6.7%
Runt-SMMHC FRET – blocks binding of human RUNX1 Runt domain to CBFb-SMMHC; Cerulean-Runt/Venus-CBFb-SMMHC FRET ratio 530/480, 1 h; Q01196+Q13951; AID 1434; 220,000 compounds, 0.74% hits; inhibition, % at 20 µM;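 active = mean inhibition across duplicate retests at 20 µM reaching about 50%, limit read from the data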;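 also: 0% = DMSO wells and 100% = wells with excess untagged CBFb-SMMHC; inhibitors lower the FRET ratio by blocking Runt binding to CBFb-SMMHC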
CaV13 ICDI inh – Disruptors of the CACNA1D IQ motif to Ca2+-dependent inactivation inhibitor domain association, primary screening, Förster resonance energy transfer in intact living …; HEK cells, CFP/YFP FRET ICDI-IQ, plate reader, 10 min; percent FRET-ratio fall versus neutral wells; inhibition, % at 12.3 µM; 340,000 compounds, 0.098% hits; AID 743397;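 active = mean replicate inhibition of at least 30% and at least 1% of replicates passing that level; inconclusive = only one of the two criteria is met; inactive = neither criterion is met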;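 also: 0% = median of the neutral control wells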
HDAC3 inh – human HDAC3 inhibition; O15379; recombinant HDAC3, fluorogenic peptide/trypsin coupled, fluorescence; inhibition, % at 8.3 µM; 320,000 compounds, 0.15% hits; AID 2718; in the data active = inhibition above about 26%, passing the limit was not always enough; inconclusive = no clear call, values can overlap the other calls
Target sequence (O15379 whole entry, looked up): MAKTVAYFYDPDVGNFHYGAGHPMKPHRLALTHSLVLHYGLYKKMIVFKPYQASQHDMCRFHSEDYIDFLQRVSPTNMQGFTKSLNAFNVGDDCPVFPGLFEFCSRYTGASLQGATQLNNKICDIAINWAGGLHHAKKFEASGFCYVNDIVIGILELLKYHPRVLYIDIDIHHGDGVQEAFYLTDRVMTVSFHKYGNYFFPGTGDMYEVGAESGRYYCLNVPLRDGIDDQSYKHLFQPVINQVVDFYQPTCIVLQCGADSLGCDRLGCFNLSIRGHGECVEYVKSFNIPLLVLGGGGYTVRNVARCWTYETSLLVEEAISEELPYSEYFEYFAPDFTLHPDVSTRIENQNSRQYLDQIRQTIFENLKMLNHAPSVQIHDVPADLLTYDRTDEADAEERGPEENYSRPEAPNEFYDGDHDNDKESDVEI
RanGTP-Imp inh – inhibitors of RanGTP-importin-beta interaction, primary screen, biochemical, FRET, CFP-Ran, YFP-importin-beta, homogeneous; 300,000 compounds, 1.1% hits; inhibition, % (test concentration not listed); cell-free CFP-Ran/YFP-importin-beta FRET ratio;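 active = more than half of the replicate wells show a fall in the fluorescence ratio signal beyond about 16%, limit read from the data, passing the limit was not always enough; inconclusive = exactly half of the replicate wells pass the set limit; inactive = fewer than half of replicates pass the limit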;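 also: 0% = DMSO wells and 100% = Ran loaded with GDP instead of GTP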
Runt-CBFb FRET – inhibitors of human RUNX1 Runt domain binding to CBFb | Cerulean-Runt/Venus-CBFb FRET ratio 530/480, 1 h | inhibition, % at 20 µM | 220,000 compounds, 0.46% hits;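 active = inhibition over about 50% at 20 µM in the single-dose screen, limit read from the data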;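 also: 0% = DMSO wells and 100% = excess unlabeled CBFb competitor control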
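System: Cerulean-labeled Runt domain protein | Quantity: 100 nM of each labeled protein | Schedule: 1 h compound exposure, room temperature | Detection: Fluorescence energy transfer, 422 nm excitation, 530/480 nm emission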
Numbers without * were called inactive; ? = inconclusive; . = no result given; + = active, no number.

SMILES	LANA-H2B inh	Runt-SMMHC FRET	CaV13 ICDI inh	HDAC3 inh	RanGTP-Imp inh	Runt-CBFb FRET
CCCc1cc(Nc2c(C)n(C)n(-c3ccccc3)c2=O)n2c(nc3ccccc32)c1C#N	-3.1	44.0	-1.7	-10.9	107.4*	26.6
CCCCN1C(=O)c2ccc(C(=O)N(C)CC(=O)Nc3ccc(OCC)c(OCC)c3)cc2C1=O	-4.5	.	-5.2	-4.3	.	.
Nc1nonc1OCCN1CCN(c2ccc([N+](=O)[O-])c3cccnc23)CC1	0.5	-5.2	-20.1	5.0	-1.5	4.8
COc1ccc(CCNC(=O)CNC(=O)c2ccco2)cc1	-0.3	.	-3.9	-0.2	-0.6	.
Cc1cc(/C=C2\SC(=O)N(C)C2=O)c(C)n1-c1ccc(O)cc1	5.3	.	-19.8	-2.0	-2.5	.
CC1CCC2(CC1)NC(=S)N(c1ccccc1)N2 (stereo not given)	17.5*	4.0	-5.0	-3.5	0.1	1.7
C=CCN1C(=O)/C(=C2\SC(N3CCOCC3)=NC2=O)c2cc(Br)ccc21	19.1*	0.7	-4.7	0.5	-0.1	0.5
Cc1nn(CCC(=O)NCCc2ccccc2Cl)c(=O)c2nn(-c3ccccc3)c(C)c12	-2.1	.	-3.8	-4.6	-2.2	.
Cc1cccn2c(=O)c3cc(C(=O)NC4CCCC4)c(=N)n(CCCN4CCOCC4)c3nc12	3.4	.	16.4	-134.0	175.0*	.
O=C1c2ccccc2C(=O)C1(O)O	30.5*	.	.	9.4	.	.
CS(=O)(=O)c1ccc(S(=O)(=O)NCC2CCN(C(=O)C(=O)c3cc4ccccc4o3)CC2)cc1	.	.	-9.6	.	.	.
COc1ccccc1N1CCN(C(=O)c2ccc3nc(-c4ccco4)c(-c4ccco4)nc3c2)CC1	0.7	-42.7	-6.1	15.4	33.4*	8.6
COC(=O)c1c(NC(=O)c2ccco2)sc2c1CCN(C(C)=O)C2	-1.7	.	-9.5	-5.1	?	.
CCN(C[C@H]1N[C@@](CC)(C(=O)OC)[C@H]2C(=O)N(Cc3ccccc3)C(=O)[C@@H]12)C(=O)Nc1ccc(C(F)(F)F)cc1	+	.	-7.5	0.4	.	.
CCc1cc2c(NCc3ccccc3)nc(C)nc2s1	2.9	.	-1.3	6.1	-1.2	.
COc1cccc(-n2c(SCc3cc(=O)oc4cc(O)c(O)cc34)nc3ccccc3c2=O)c1	6.0	.	-4.8	-7.4	0.7	67.3*
CCCCC1OC23CCCCC2C(C#N)(C(=N)O3)C1(C#N)C#N (stereo not given)	-4.5	32.2	-6.8	-9.7	23.5*	19.1
CCc1ccc(/C=C2\Oc3c(ccc(O)c3CN3CCN(CCO)CC3)C2=O)cc1	6.5	81.2*	-14.4	6.6	11.9	11.7
Cc1c(C(=O)O)sc(S(=O)(=O)N2CCN(C(=O)Cc3ccccc3Cl)CC2)c1C(=O)O	5.4	.	-4.9	-6.0	.	.
N=C(N)c1ccc(OCCCCCOc2ccc(C(=N)N)cc2)cc1	-2.9	0.1	-4.7	61.0*	-0.8	-0.9
O=C(NNC1=NS(=O)(=O)c2ccccc21)c1ccccc1Cl	0.9	-2.4	-5.5	0.0	0.6	1.9
COc1ccc(N2CCN(CCCNC(=O)Cn3c(=O)c4cccn4c4cccnc43)CC2)cc1	6.1	.	-14.6	0.8	-1.0	.
Nc1cccc2c1C(=O)N(C(=O)/C=C/c1cccc(F)c1)C2=O	-8.7	89.6*	-93.4	0.0	27.4*	-42.0
COc1ccc(N2CCN(c3nc4c(C)cccn4c(=O)c3/C=C(\C#N)C(N)=O)CC2)cc1	-5.1	.	-18.1	-13.1	?	.
O=C(Nc1nc2ccccc2s1)c1cc2c(s1)-c1ccccc1OC2	2.9	58.6*	-3.7	-3.9	36.8*	18.8
SMILES	LANA-H2B inh	Runt-SMMHC FRET	CaV13 ICDI inh	HDAC3 inh	RanGTP-Imp inh	Runt-CBFb FRET
Cc1ccc(C)c(NC(=O)CCC(=O)NNC(=O)COc2cc(C)ccc2C)c1	1.8	.	-2.5	-1.6	0.6	.
CCOP(=O)(OCC)C(NC(=O)c1cccs1)C(F)(F)F (stereo not given)	0.8	-7.0	-4.0	-4.9	0.2	1.3
COc1ccc(S(=O)(=O)N2CCC(C(=O)NCCC3=CCCCC3)CC2)cc1C	34.2*	0.0	-9.4	0.0	4.3	-0.2
COc1ccc2nc(NCCNC(=S)NCCCN3CCOCC3)c(C#N)cc2c1	2.7	92.9*	1.5	-17.7	3.7	3.1
CCn1cc(C(=O)O)c(=O)c2cnc(N3CCN(C(=S)NC(=O)c4ccccc4)CC3)nc21	13.8*	21.4	10.5	-0.8	-1.1	7.0
COc1cc(C(=O)NNC(=O)Cc2cccs2)cc(OC)c1OC	-4.1	.	-2.5	5.5	.	.
O=C(COC(=O)c1ccc(Cl)cc1[N+](=O)[O-])NCc1ccco1	-1.0	.	-4.0	-2.1	.	.
CCN(CC)CCNc1cc(C)c(C#N)c2nc3ccccc3n12	15.6	.	-19.9	-74.0	11.4	.
O=C1NCCCc2c1oc1cc(Br)c(O)c(Br)c21	-1.6	15.7	-5.4	7.7	-4.9	10.8
Cc1ccc(C(=O)O)cc1-c1ccc(C=C2C(=O)c3ccccc3C2=O)o1	-2.8	-17.2	-4.1	7.1	-1.4	12.4
Cc1cccc(NC(=O)CSc2nnc(C3CC3)n2CC2CCCO2)c1C (stereo not given)	-8.0	.	-6.0	0.1	-0.8	.
O=S(=O)(c1ccc2c(c1)OCCO2)C1CCC(S(=O)(=O)c2c(F)cccc2F)CC1 (stereo not given)	4.5	.	-3.7	40.2*	.	.
C=CCn1c(SCc2c(C)noc2C)nc2sc(C)c(C)c2c1=O	55.7*	0.8	-7.6	-4.0	?	-7.8
COc1cccc(-n2cc(CNCc3cn(C)nc3-c3ccccc3F)cn2)c1	8.7	-2.0	1.0	-0.9	64.0*	-0.1
COc1ccc(Cl)cc1NC(=O)NC1CCCCC1	20.6*	3.0	.	-8.6	-0.1	1.3
O=C(N/N=C/c1ccoc1)c1ccccc1F	-11.4	.	-6.1	6.7	-0.3	.
Nc1ccc(C(=O)NC2CCSc3ccccc32)cc1[N+](=O)[O-] (stereo not given)	-0.3	.	-1.3	1.0	-2.7	.
Nc1cc(-c2ccc(Br)cc2)[nH]n1	-3.5	-5.0	5.5	-4.6	-2.1	-1.3
O=C(Nc1ccc(Cl)cn1)c1cc2c(s1)-c1ccccc1OC2	-2.6	37.8	-17.9	.	58.0*	32.5
COc1ccc(-c2ccc(-c3noc(C4CCCCC4)n3)c(OC)n2)cc1	5.9	5.0	.	-25.8	18.9*	0.5
